# Only a selection was taken, and hits are over-represented in it overall.
# UPR CHOP act – apoptotic UPR (CHOP) activation. CHO-CHOP luciferase reporter, luminescence; percent of tunicamycin response over DMSO baseline. 330,000 compounds, 0.34% hits. activation, % at 10 µM;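 active means at 10 µM dose, activation of 40% or more, normalized to positive control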;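 further: 100% = tunicamycin at 10 µg/mL and 0% = DMSO alone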
#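 Assay system: CHO-CHOP cells, stable luciferase reporter of PERK-eIF2a-CHOP signalling / Buffer or medium: F12 plus 10% serum / Compound dosing: one dose, 10 µM in 0.5% DMSO / Times: 6 h compound treatment, 37 °C / Technique: luciferase luminescence / Read-out: % reporter activation, DMSO baseline versus tunicamycin full activation / Benchmarks: tunicamycin and DMSO controls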
# UPR XBP1 act – adaptive UPR (XBP1) activation. 330,000 compounds, 0.33% hits. activation, % at 20 µM. AID 463104. CHO-XBP1 luciferase reporter, IRE1-XBP1 UPR activation, luminescence; percent of tunicamycin response, DMSO as zero;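 active means versus positive control, 20 µM dose yields 30% or more activation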;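 further: 100% = tunicamycin at 10 µg/mL and 0% = DMSO only wells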
#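 Material: CHO-XBP1 cells stably carrying IRE1-XBP1-driven luciferase reporter | Medium: F12 with 10% serum | Compound dosing: 20 µM single concentration, DMSO 1% | Incubation: Overnight seeding at 37 °C, 6 h compound treatment at 37 °C | Detection: Steady-Glo luminescence read | Read-out basis: % activation of reporter signal versus tunicamycin and DMSO controls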
# NOD2-RIPK2 inh – NOD2-RIPK2 protein interaction inhibition; O43353; 360,000 compounds, 0.38% hits; CHO BLA complementation NOD2-RIPK2, CCF4 ratio; inhibition, % at 4.98 µM; in the data active means inhibition above about 21%;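 further: 0% = vehicle only and 100% = reference blocker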
# Target sequence (O43353 whole entry, looked up): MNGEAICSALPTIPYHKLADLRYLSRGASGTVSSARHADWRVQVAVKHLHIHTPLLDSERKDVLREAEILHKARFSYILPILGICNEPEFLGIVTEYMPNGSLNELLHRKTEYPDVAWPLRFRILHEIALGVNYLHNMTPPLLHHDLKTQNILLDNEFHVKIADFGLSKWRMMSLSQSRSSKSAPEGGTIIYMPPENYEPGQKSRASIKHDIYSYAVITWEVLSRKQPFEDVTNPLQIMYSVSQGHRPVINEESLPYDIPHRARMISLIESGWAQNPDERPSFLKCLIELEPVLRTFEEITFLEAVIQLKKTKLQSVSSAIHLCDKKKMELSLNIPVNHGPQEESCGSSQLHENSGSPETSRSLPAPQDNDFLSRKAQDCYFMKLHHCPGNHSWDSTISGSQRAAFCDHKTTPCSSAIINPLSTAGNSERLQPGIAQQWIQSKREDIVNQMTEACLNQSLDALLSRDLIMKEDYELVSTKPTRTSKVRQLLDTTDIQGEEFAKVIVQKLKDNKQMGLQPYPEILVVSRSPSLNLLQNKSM
# TLR9-MyD88 inh – TLR9-MyD88 interaction inhibition; Q9NR96+Q99836; CHO BLA complementation TLR9-MyD88, CCF4 FRET ratio; inhibition, % at 4.98 µM; 340,000 compounds, 0.21% hits; AID 504734;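 active means inhibition above the mean over all tested compounds plus 3 SD, cut at about 21% in these data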;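 further: 0% = DMSO only wells and 100% = clavulanate BLA inhibitor control wells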
# CHOP inh – inhibitors of CHOP induction in ER stress response; CHO-K1 CHOP-promoter luciferase, tunicamycin-induced, 15-18 h; inhibition, % at 10 µM; 220,000 compounds, 3.8% hits; AID 2732;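 active means compounds that reduced the stress-induced luciferase reporter signal by more than about 70% of percent inhibition, limit read from the data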;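 further: 0% = tunicamycin plus vehicle and 100% = wells without tunicamycin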
# TLR4-MyD88 BLA – inhibitors of human TLR4-MyD88 binding | AID 861 | inhibition, % at 8.4 µM | O00206+Q99836 | HeLa CL3-4 TLR4/MyD88 BLA complementation, FRET ratio | 200,000 compounds, 0.18% hits; in the data active means inhibition above about 25%;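 further: 0% = vehicle and 100% = reference inhibitor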
# * = called active by the depositor; x = no result shown.
SMILES,UPR CHOP act,UPR XBP1 act,NOD2-RIPK2 inh,TLR9-MyD88 inh,CHOP inh,TLR4-MyD88 BLA
CCC(Sc1nc2cc(OC)c(OC)cc2c(=O)n1Cc1ccco1)C(=O)NCCOC (stereo not given),-1,3,-5,-4,-21,0
CCc1nc2c(OCC3CCCCC3)cccn2c1N(C)C(=O)c1ccccc1F,x,x,8,x,x,x
CC1CCCN(C(=O)Cc2cn(Cc3cccc(Cl)c3)c3ccccc23)C1 (stereo not given),-1,0,-2,-8,76*,-8
CCOc1ccc(-n2c(SC(C)C)nc3c(c2=O)SCC3)cc1,-2,2,-1,5,78*,7
CCn1c(CCCOc2ccc(Cl)cc2Cl)nnc1SCC(=O)Nc1cc(F)ccc1C,10,0,6,5,84*,-17
CCOC(=O)c1c(NC(=O)CN2CCN(S(=O)(=O)c3cc(Cl)ccc3Cl)CC2)sc(C(=O)N(C)C)c1C,x,x,-2,1,x,x
C/C(=C\C(=O)c1ccc(C)cc1)Nc1cccc(O)c1,1,1,-5,-6,94*,3
Cc1cc2nc(C(C)(C)C)c(CC3CCCCC3)n2c(C)c1Br,x,x,-10,x,x,x
CC1(C)CC(=O)C(/C=N/c2ncccc2C(=O)O)=C(O)C1,-2,0,3,-1,78*,4
Cc1nn(C)c(Nc2ccc(Br)cc2)c1Br,0,-1,-7,-14,74*,4
COc1ccc(C2=NN(C(=O)COC(=O)c3ccc(S(C)(=O)=O)c([N+](=O)[O-])c3)C(c3ccco3)C2)cc1 (stereo not given),-1,-4,10,17,x,x
CCOc1ccc(/C=N/Nc2ccc(C(F)(F)F)cc2[N+](=O)[O-])cc1O,2,1,2,0,-18,0
CC1CC2(CCCCC2)N2C(=O)C(=O)c3cccc1c32 (stereo not given),-1,3,2,-1,75*,-8
O=C(Nc1ccc2oc(-c3cccnc3)nc2c1)c1cccnc1,1,5,-3,-1,6,7
Cc1cc(C)cc(NC(=O)N2CCC(c3nc4ccccc4o3)CC2)c1,0,-3,2,-7,74*,5
CCc1noc(C)c1C(=O)N1CCN(c2cccc(Cl)c2)CC1,x,x,-2,-13,x,x
Cn1nccc1-c1ccc(C(=O)NCc2ccc(Cl)cc2)c2occc12,x,x,4,x,x,x
CC(C)c1ccc(NC(=O)CSc2nc(=O)[nH]c3c2CCCC3)cc1,1,0,-8,14,x,x
O=C1C(Cl)=C(N2CCC(C(=O)O)CC2)C(=O)c2ccccc21,2,-1,-6,5,18,x
Nc1nc(Nc2ccccc2)nc(NCc2ccco2)c1[N+](=O)[O-],2,4,-2,-7,86*,0
O=C(Nc1ccc(CN2CCOCC2)cc1)c1ccc(-c2ccc(Br)cc2)o1,-2,-4,4,-15,80*,4
Cc1ccc(S(=O)(=O)N2CCCC(C(=O)NCc3cccnc3)C2)cc1Cl (stereo not given),0,-1,-2,10,88*,-9
O=C(Nc1nnc(-c2ccc3c(c2)OCCO3)o1)c1ccc(Cc2ccccc2)cc1,-2,-1,6,2,97*,12
O=C(NN=Cc1ccc2c(c1)CCN2)c1cccs1,x,x,-11,-6,x,x
N#CCC(=O)N/N=C/c1cccc(Oc2ccccc2)c1,0,2,2,-10,20,-5
SMILES,UPR CHOP act,UPR XBP1 act,NOD2-RIPK2 inh,TLR9-MyD88 inh,CHOP inh,TLR4-MyD88 BLA
CCOC(=O)C(=Cc1cc(=O)c(OC)co1)C(=O)OCC,x,x,1,1,109*,11
CCN(Cc1ccccc1)C(=O)COC(=O)c1cc(S(=O)(=O)Nc2ccccc2OC)ccc1O,1,-4,-11,-4,x,x
CC(O)(c1cccc(F)c1)c1nc(-c2ccc(S(C)(=O)=O)cc2)cs1 (stereo not given),x,x,-4,x,x,x
O=C(COc1ccc(Cl)cc1Cl)Nc1c(-c2cccs2)nc2ccccn12,2,2,4,0,85*,-3
O=C(Cn1ncc2c(=O)oc3ccccc3c21)Nc1nc2ccccc2s1,x,x,x,x,88*,-2
Cc1ccc(NC2=C(Cl)C(=O)OC2OC(=O)c2ccccc2)c(C)c1 (stereo not given),0,-4,4,2,74*,5
C/C(=N\NC(=O)CNc1cccc(Cl)c1C)c1cccs1,1,-1,2,6,92*,-5
CCOC(=O)c1cc2c(=O)n3ccccc3nc2n(Cc2ccco2)c1=NC(=O)c1ccccc1OC,1,-3,0,-3,72*,6
CCCc1cc(=O)[nH]c(Nc2cc(OC)ccc2OC)n1,-1,-1,-3,-10,74*,2
COc1ccc(CCN2C(=O)CCC3=C2CCCC3=O)cc1OC,x,x,2,x,x,x
Cc1cc(C(=O)CSc2nnc3ccccn23)c(C)n1-c1ccccc1,-10,-8,-16,3,73*,3
O=C(CCNS(=O)(=O)c1cccc2nonc12)NCCc1ccc(Cl)cc1,-1,1,-9,-3,76*,12
Cc1ccc(S(=O)(=O)Nc2ccc(-c3nnc(SCc4ccccc4Cl)o3)cc2)cc1,1,-5,-2,16,20,-10
CC(=O)C1=C(c2cccc([N+](=O)[O-])c2)N(C(C)=O)n2c(C)nnc2S1,15,0,-2,-1,28,-2
O=C(c1ccccc1)c1cc(-c2ccccc2)on1,-7,-11,-11,-21,93*,-9
CCOC(=O)c1cnc(-n2nc(C)cc2C)nc1NC,1,0,5,1,-23,6
O=C(CNC(=O)c1ccco1)OCc1cccc(Cl)c1,-2,-1,0,-3,74*,-11
O=C(NCc1ccco1)c1ccc2nc([C@@H]3O[C@H](CO)[C@H](O)[C@H](O)[C@H]3O)[nH]c2c1,x,x,9,x,x,x
COc1cccc(NC(=O)c2cc3cccc(OC)c3o/c2=N\O)c1,8,1,x,x,x,x
CC(=O)c1ccc2c(c1)N(Cc1ccccc1)C(=O)C(C)S2 (stereo not given),x,x,-10,x,x,x
O=C(c1ccco1)N1CCN(C(=O)c2[nH]c(C(F)(F)F)nc2-c2ccccc2)CC1,x,x,4,x,x,x
CN(Cc1ccccc1)C(=O)[C@@H]1CCCN1C(=O)[C@@H]1CCCN1C(=O)c1cccc2ccccc12,x,x,1,x,x,x
Cn1cc(C(=O)CCl)c2ccccc21,x,x,-1,2,88*,24
COc1ccc(/C=N/Nc2ccc(C(F)(F)F)cc2[N+](=O)[O-])cc1O,0,0,0,-3,76*,7

# From PubChem BioAssay
